Results: BindingDB's records for doi:10.1016/j.ejmech.2015.10.033 (Kyungpook National University, 2015)

Target: T1, Polyphenol oxidase 2 (Agaricus bisporus, UniProt O42713)
T1 sequence (O42713 whole entry): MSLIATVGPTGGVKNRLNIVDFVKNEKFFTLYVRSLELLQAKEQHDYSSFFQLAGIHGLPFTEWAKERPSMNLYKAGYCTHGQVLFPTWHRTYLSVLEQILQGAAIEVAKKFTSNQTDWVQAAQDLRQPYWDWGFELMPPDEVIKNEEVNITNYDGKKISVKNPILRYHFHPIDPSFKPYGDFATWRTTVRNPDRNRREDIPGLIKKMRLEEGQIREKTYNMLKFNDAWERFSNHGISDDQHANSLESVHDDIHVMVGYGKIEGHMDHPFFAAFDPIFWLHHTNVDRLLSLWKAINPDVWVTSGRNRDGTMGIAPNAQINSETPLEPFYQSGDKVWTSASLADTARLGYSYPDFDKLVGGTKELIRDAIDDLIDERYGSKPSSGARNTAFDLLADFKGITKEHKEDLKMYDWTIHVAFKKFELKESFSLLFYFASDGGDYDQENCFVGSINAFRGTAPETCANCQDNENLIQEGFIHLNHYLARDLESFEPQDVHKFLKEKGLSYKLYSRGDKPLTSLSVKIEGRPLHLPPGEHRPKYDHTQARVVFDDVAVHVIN
Test: Non-competitive inhibition of mushroom tyrosinase using L-tyrosine as substrate by Lineweaver-Burk plots analysis
How it was run: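 Absorbance at 475 nm read at 30 °C in PBS with 5% DMSO. Global nonlinear Michaelis–Menten fitting over four inhibition models gave Vmax, Km, Kic and Kiu, with the model chosen by minimal χ2.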

| SMILES | Ki [µM] |
| --- | --- |
| NC(=S)c1ccccn1 | 2.7 |
| NC(=S)c1ccccc1 | 0.7 |
| NC(=S)c1ccncc1 | 22.3 |
| CCc1cc(C(N)=S)ccn1 [CHEBI:4885] | 1.9 |
| CCCc1cc(C(N)=S)ccn1 [Ektebin] | 2.4 |
| NC(=S)c1cccnc1 [thionicotinamide] | 4.3 |
